From ChEMBL document CHEMBL1121505, “Retinoic acid analogues. Synthesis and potential as cancer chemopreventive agents” (J Med Chem, 1980) come the findings set out here.

Holding throughout (assay type): functional
Experiment [1] can be described thus: Inhibition of skin tumor promoter -induced mouse epidermal ornithine decarboxylase (ODC) activity on TPA-induced mouse epidermis at a dose of 1.7(nmol). A digest of the protocol: (§1)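 Female CD-1 mice, 7–9 weeks, shaved dorsal skin 1–2 days before, no hair regrowth. Retinoid applied topically in 0.2 mL acetone 1 h before single topical TPA (10.5 μg, 17 nmol, in 0.2 mL acetone). Killed 5 h after TPA. Five mice per group, skins pooled. Epidermal 30000g supernatant in 50 mM sodium phosphate, 0.1 mM pyridoxal phosphate, 0.1 mM EDTA.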

Experiment [2] is described as follows: Inhibition of skin tumor promoter -induced mouse epidermal ornithine decarboxylase (ODC) activity on TPA-induced mouse epidermis at a dose of 17(nmol). A digest of the protocol:
as §1

Experiment [3] can be described thus: Inhibition of skin tumor promoter -induced mouse epidermal ornithine decarboxylase (ODC) activity on TPA-induced mouse epidermis at a dose of 170(nmol). A digest of the protocol: as §1

Each structure is given as a SMILES string.

Take `COCCOCCOC(=O)/C=C(C)/C=C/C=C(C)/C=C/C1=C(C)CCCC1(C)C`: the values for the inhibition in experiment [1], in experiment [2] and in experiment [3] were 70%, 92% and 97%, respectively.
`CCC1=C(/C=C/C(C)=C/C=C/C(C)=C/C(=O)O)C(C)(C)CCC1`: the inhibition (as a rule, the share of the control response that was lost under treatment) in experiment [1] was found to be 66%; in experiment [2], 86%; in experiment [3], 87%.
Taken in the same sequence, the figures for `CC1=C(/C=C/C(C)=C/C=C/C(C)=C/c2nn[nH]n2)C(C)(C)CCC1` were 3%, 13% and 2%.
For `CC1=C(/C=C/C(C)=C/C=C/C(C)=C/C(=O)O)C(C)(C)CCC1`, the inhibition in experiment [1] was 91%.
Take `CCOC(=O)/C=C(C)/C=C/C=C(C)/C=C/C1=CC2CCC1C2` (stereo unspecified): the inhibition is 46% in experiment [1], 63% in experiment [2] and 95% in experiment [3].
`CC(=O)Oc1cccc(/C=C/C=C(C)/C=C/C2=C(C)CCCC2(C)C)c1`: the inhibition in experiment [1] is 3%; in experiment [2], 46%; in experiment [3] it was 92%.
